Drawing on ChEMBL document CHEMBL3045729, “Anti-tobacco mosaic virus (TMV) triterpenoid saponins from the leaves of Ilex oblonga” (J Agric Food Chem, 2007), this text covers inhibition and EC50 for 10 compounds.

The subject of test [1] is Tobacco mosaic virus. Description: Antiviral activity against Tobacco mosaic virus (TMV) inoculated in Nicotiana tabacum cv. K326 leaves assessed as inhibition of virus multiplication at 0.2 mg/ml at 25 degC measured after 48 hr by indirect ELISA/leaf-disk method. Type of test: functional. The gist of the method: (§1)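 N. tabacum cv. K326 leaves mechanically inoculated with TMV at 10 µg/mL. After 7 h, 10-mm disks were floated on compound solutions (DMSO, diluted with water) for 48 h at 25 ± 1 °C. Solvent-only and healthy-leaf disks were controls; six repetitions. Ground disks were assayed by indirect ELISA (OD405) against an in-plate TMV standard curve. Inhibition was calculated relative to the solvent control.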
(In an ELISA, binding on a coated surface is turned into a signal by an enzyme label.)

Test [2] has as its system Tobacco mosaic virus. As to the kind of experiment: Antiviral activity against Tobacco mosaic virus (TMV) inoculated in Nicotiana tabacum cv. K326 leaves assessed as inhibition of virus multiplication at 25 degC measured after 48 hr by indirect ELISA/leaf-disk method. Type of test: functional, organism-based. In a few lines: as §1
The subject of test [3] is Tobacco mosaic virus. As to the kind of experiment: Antiviral activity against Tobacco mosaic virus (TMV) inoculated in Nicotiana tabacum cv. K326 leaves assessed as inhibition of virus multiplication at 0.1 mg/ml at 25 degC measured after 48 hr by indirect ELISA/leaf-disk method. Type of test: functional. The gist of the method: as §1
In test [4] the test system is Tobacco mosaic virus. As to the kind of experiment: Antiviral activity against Tobacco mosaic virus (TMV) inoculated in Nicotiana tabacum cv. K326 leaves assessed as inhibition of virus multiplication at 0.05 mg/ml at 25 degC measured after 48 hr by indirect ELISA/leaf-disk method. Type of test: functional. The gist of the method:
as §1

The test system of test [5] is Tobacco mosaic virus. As to the kind of experiment: Antiviral activity against Tobacco mosaic virus (TMV) inoculated in Nicotiana tabacum cv. K326 leaves assessed as inhibition of virus multiplication at 0.4 mg/ml at 25 degC measured after 48 hr by indirect ELISA/leaf-disk method. Type of test: functional. In a few lines: as §1
Test [6] deals with Tobacco mosaic virus. As to the kind of experiment: Antiviral activity against Tobacco mosaic virus (TMV) inoculated in Nicotiana tabacum cv. K326 leaves assessed as inhibition of virus multiplication at 0.025 mg/ml at 25 degC measured after 48 hr by indirect ELISA/leaf-disk method. Type of test: functional. In a few lines:
as §1

In brackets after ≈: the same amount, converted by molar mass.

Broadly, the inhibition is how much of the control response was suppressed. On to `C[C@@H]1CC[C@]2(C(=O)O[C@@H]3O[C@H](CO)[C@@H](O)[C@H](O)[C@H]3O)CC[C@]3(C)C(=CC[C@@H]4[C@@]5(C)CC[C@H](O)C(C)(C)[C@@H]5CC[C@]43C)[C@@H]2[C@]1(C)O`, for which the inhibition at 200 µg/mL in the test on Tobacco mosaic virus [1] worked out at 27%.

What is called EC50 is the concentration at which the effect is half-maximal. As to `CC1(C)CC[C@]2(C(=O)O[C@@H]3O[C@H](CO)[C@@H](O)[C@H](O)[C@H]3O)CC[C@]3(C)C(=CC[C@@H]4[C@@]5(C)CC[C@H](O)C(C)(C)[C@@H]5CC[C@]43C)[C@@H]2[C@@H]1O`, the inhibition at 200 µg/mL in the test with Tobacco mosaic virus [1] was 84.5%. Further, the 50% effective concentration (EC50) in the test on Tobacco mosaic virus [2] was 80 µg/mL (≈ 126 µM). Further, in the test on Tobacco mosaic virus [3], the inhibition at 100 µg/mL turned out to be 65.7%. In addition, the inhibition at 50 µg/mL in the test on Tobacco mosaic virus [4] worked out at 25.3%. Moreover, the inhibition at 400 µg/mL in the test on Tobacco mosaic virus [5] came out at 89.2%. The inhibition at 25 µg/mL in the test on Tobacco mosaic virus [6] worked out at 7.6%.

Take `C[C@@H]1CC[C@]2(C(=O)O[C@@H]3O[C@H](CO)[C@@H](O)[C@H](O)[C@H]3O)CC[C@]3(C)C(=CC[C@@H]4[C@@]5(C)C[C@@H](O)[C@H](O)[C@@](C)(CO)[C@@H]5CC[C@]43C)[C@@H]2[C@]1(C)O` [NIGAICHIGOSIDE F1]: in the test with Tobacco mosaic virus [1], the inhibition at 200 µg/mL was determined as 24.9%.

`C[C@@H]1CC[C@]2(C(=O)O[C@@H]3O[C@H](CO)[C@@H](O)[C@H](O)[C@H]3O)CC[C@]3(C)C(=CC[C@@H]4[C@@]5(C)CC[C@H](O[C@@H]6OC[C@@H](O)[C@H](O)[C@H]6O)C(C)(C)[C@@H]5CC[C@]43C)[C@@H]2[C@]1(C)O` [OBLONGANOSIDE H]: the inhibition at 200 µg/mL with Tobacco mosaic virus [1] was determined as 37.4%.

In the case of `C[C@@H]1CC[C@]2(C(=O)O[C@@H]3O[C@H](CO)[C@@H](O)[C@H](O)[C@H]3O)CC[C@]3(C)C(=CC[C@@H]4[C@@]5(C)CC[C@H](O[C@@H]6OC[C@@H](O)[C@H](O)[C@H]6O)[C@@](C)(CO)[C@@H]5CC[C@]43C)[C@@H]2[C@]1(C)O` [OBLONGANOSIDE I], the inhibition at 200 µg/mL in the test on Tobacco mosaic virus [1] was 31.7%.

Regarding `C[C@@H]1CC[C@]2(C(=O)O[C@@H]3O[C@H](CO)[C@@H](O)[C@H](O)[C@H]3O)CC[C@]3(C)C(=CC[C@@H]4[C@@]5(C)CC[C@@H]6O[C@H](CO)OC[C@@]6(C)[C@@H]5CC[C@]43C)[C@@H]2[C@]1(C)O` [OBLONGANOSIDE J], in the test on Tobacco mosaic virus [1], the inhibition at 200 µg/mL amounted to 28.1%.

For `CC1(C)CC[C@]2(C(=O)O[C@@H]3O[C@H](CO)[C@@H](O)[C@H](O)[C@H]3O)CC[C@]3(C)C(=CC[C@@H]4[C@@]5(C)CC[C@H](O[C@@H]6OC[C@@H](O)[C@H](O)[C@H]6O)C(C)(C)[C@@H]5CC[C@]43C)[C@@H]2[C@@H]1O` [OBLONGANOSIDE K], the inhibition at 200 µg/mL in the test with Tobacco mosaic virus [1] worked out at 85.7%. Moreover, the 50% effective concentration (EC50) with Tobacco mosaic virus [2] was 76 µg/mL (≈ 99.1 µM). For the same compound, the inhibition at 100 µg/mL in the test on Tobacco mosaic virus [3] turned out to be 63.9%. The inhibition at 50 µg/mL in the test with Tobacco mosaic virus [4] stood at 31.4%. Further, the inhibition at 400 µg/mL in the test with Tobacco mosaic virus [5] is 88.5%. In addition, in the test on Tobacco mosaic virus [6], the inhibition at 25 µg/mL stood at 13.1%.

Take `CC1(C)[C@@H](O[C@@H]2OC[C@@H](O)[C@H](O)[C@H]2O)CC[C@]2(C)[C@H]3CC=C4[C@@H]5C[C@](C)(CO)CC[C@]5(C(=O)O[C@@H]5O[C@H](CO)[C@@H](O)[C@H](O)[C@H]5O)CC[C@@]4(C)[C@]3(C)CC[C@@H]12` [OBLONGANOSIDE L]: in the test on Tobacco mosaic virus [1], the inhibition at 200 µg/mL is 46.9%.

`CC1(C)CC[C@]2(C(=O)O[C@@H]3O[C@H](CO)[C@@H](O)[C@H](O)[C@H]3O)CC[C@]3(C)C(=CC[C@@H]4[C@@]5(C)CC[C@H](O[C@@H]6OC[C@@H](O)[C@H](O)[C@H]6O)[C@@](C)(CO)[C@@H]5CC[C@]43C)[C@@H]2[C@@H]1O` [OBLONGANOSIDE M]: the inhibition at 200 µg/mL in the test with Tobacco mosaic virus [1] stood at 78.5%. The EC50 in the test on Tobacco mosaic virus [2] worked out at 85 µg/mL (≈ 109 µM). Also, the inhibition at 100 µg/mL with Tobacco mosaic virus [3] came out at 61.5%. The inhibition at 50 µg/mL in the test with Tobacco mosaic virus [4] was 32.7%. In the test with Tobacco mosaic virus [5], the inhibition at 400 µg/mL was determined as 85.3%. The inhibition at 25 µg/mL in the test on Tobacco mosaic virus [6] was found to be 5.2%.

In the case of `C[C@@H]1CC[C@]2(C(=O)O[C@@H]3O[C@H](CO)[C@@H](O)[C@H](O)[C@H]3O)CC[C@]3(C)C(=CC[C@@H]4[C@@]5(C)CC[C@H](O)[C@@](C)(CO)[C@@H]5CC[C@]43C)[C@@H]2[C@]1(C)O` [PEDUNCULOSIDE], the inhibition at 200 µg/mL with Tobacco mosaic virus [1] worked out at 41.5%.
